{"source": "ChEMBL document CHEMBL3259663", "about": "“3-Amido-3-aryl-piperidines: A Novel Class of Potent, Selective, and Orally Active GlyT1 Inhibitors” (ACS Med Chem Lett, 2014)", "key": {"[1]": {"assay": "Clearance in mouse at 1.7 mg/kg, iv", "assay_type": "ADME, organism-based", "design": "dose 1.7 mg/kg, route intravenous", "settings": "in vivo", "in_short": "(§1)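 Mouse PK, single iv dose of 1.7 mg/kg. Values are the average of two independent experiments.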"}, "[2]": {"assay": "Dissociation constant, pKa of the compound by capillary electrophoresis", "assay_type": "physicochemical", "in_short": "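pKa determined by capillary electrophoresis.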"}, "[3]": {"biological_target": "T1, Sodium- and chloride-dependent glycine transporter 2 (Homo sapiens, UniProt Q9Y345)", "T1 sequence (Q9Y345 whole entry)": "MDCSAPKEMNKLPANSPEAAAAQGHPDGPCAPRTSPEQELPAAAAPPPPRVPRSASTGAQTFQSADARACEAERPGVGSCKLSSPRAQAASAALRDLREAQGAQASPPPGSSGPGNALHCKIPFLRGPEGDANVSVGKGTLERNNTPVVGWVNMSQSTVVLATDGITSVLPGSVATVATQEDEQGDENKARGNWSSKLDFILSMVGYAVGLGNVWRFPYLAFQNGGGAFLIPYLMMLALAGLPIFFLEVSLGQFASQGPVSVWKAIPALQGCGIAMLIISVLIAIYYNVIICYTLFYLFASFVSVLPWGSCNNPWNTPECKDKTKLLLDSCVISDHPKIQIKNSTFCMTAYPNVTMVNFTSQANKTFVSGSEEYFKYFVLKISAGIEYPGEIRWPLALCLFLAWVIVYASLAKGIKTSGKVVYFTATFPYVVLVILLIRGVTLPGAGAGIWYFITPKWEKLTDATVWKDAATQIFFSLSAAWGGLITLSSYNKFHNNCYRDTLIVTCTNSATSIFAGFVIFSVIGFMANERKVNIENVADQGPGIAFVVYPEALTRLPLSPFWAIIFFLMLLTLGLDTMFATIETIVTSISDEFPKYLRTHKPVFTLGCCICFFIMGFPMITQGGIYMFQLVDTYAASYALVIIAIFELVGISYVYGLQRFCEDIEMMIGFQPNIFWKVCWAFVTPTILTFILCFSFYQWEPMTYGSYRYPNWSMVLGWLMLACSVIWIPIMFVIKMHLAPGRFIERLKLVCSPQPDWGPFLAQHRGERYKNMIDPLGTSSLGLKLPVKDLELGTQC", "assay": "Inhibition of human GlyT2 expressed in cells assessed as [3H]glycine uptake", "assay_type": "cell-based"}, "[4]": {"assay": "Ratio of drug level from brain to plasma rat at 10 mg/kg, po", "assay_type": "ADME, organism-based", "design": "dose 10 mg/kg, route oral", "settings": "brain and plasma, read-out: BPR", "in_short": "(§2)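 Rat striatal microdialysis after a 10 mg/kg oral dose. Extracellular glycine measured as fold over basal levels, with sampling stopped at 3 h. Plasma and brain exposures determined at 3 h post-dose. n = 6.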"}, "[5]": {"assay": "Genotoxicity in micronucleus (unknown origin) by MNT test"}, "[6]": {"assay": "Ratio of drug level from brain to plasma in mouse at 7.7 mg/kg, po after 1.5 hrs", "assay_type": "ADME, organism-based", "design": "dose 7.7 mg/kg, route oral", "settings": "brain and plasma, read-out: BPR", "in_short": "(§3)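 Mouse PK after a 7.7 mg/kg oral dose. Brain/plasma ratio taken at 1.5 h. Values are the average of two independent experiments.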"}, "[7]": {"assay": "Volume of distribution at steady state in mouse at 1.7 mg/kg, iv", "assay_type": "ADME, organism-based", "design": "dose 1.7 mg/kg, route intravenous", "settings": "in vivo, read-out: Vdss", "in_short": "as §1"}, "[8]": {"system": "Striatum", "assay": "Maximal induction of extracellular glycine level in rat striatum at 10 mg/kg, po relative to basal level", "assay_type": "functional", "in_short": "as §2"}, "[9]": {"assay": "Octanol-phosphate buffer partition coefficient, log D of the compound at pH 7.4", "assay_type": "physicochemical", "in_short": "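Distribution coefficient measured between 1-octanol and phosphate buffer at pH 7.4.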"}, "[10]": {"biological_target": "Cytochrome P450 2D6 (Homo sapiens, UniProt P10635)", "sequence (P10635 whole entry)": "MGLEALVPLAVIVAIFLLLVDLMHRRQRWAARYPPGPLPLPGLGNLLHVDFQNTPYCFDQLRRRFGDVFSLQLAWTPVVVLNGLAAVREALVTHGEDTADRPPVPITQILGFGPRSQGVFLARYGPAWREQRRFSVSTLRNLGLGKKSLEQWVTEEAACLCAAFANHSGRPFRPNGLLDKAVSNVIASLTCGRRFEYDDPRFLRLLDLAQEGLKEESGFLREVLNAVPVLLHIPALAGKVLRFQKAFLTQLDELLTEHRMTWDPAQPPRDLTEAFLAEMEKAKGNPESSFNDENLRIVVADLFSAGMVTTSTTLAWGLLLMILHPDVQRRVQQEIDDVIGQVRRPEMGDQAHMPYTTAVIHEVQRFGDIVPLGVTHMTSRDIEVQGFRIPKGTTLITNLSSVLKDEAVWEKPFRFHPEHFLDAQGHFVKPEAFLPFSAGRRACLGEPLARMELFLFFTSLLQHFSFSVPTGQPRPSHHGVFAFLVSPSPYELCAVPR", "assay": "Inhibition of CYP2D6 (unknown origin)", "assay_type": "ADME"}, "[11]": {"system": "Brain", "assay": "Effect on brain glycine level in rat striatum at 10 mg/kg, po", "assay_type": "functional", "in_short": "as §2"}, "[12]": {"assay": "Fraction unbound in mouse at 7.7 mg/kg, po", "assay_type": "ADME, organism-based", "design": "dose 7.7 mg/kg, route oral", "settings": "in vivo, read-out: PPB", "in_short": "as §3"}}}
{"compound": "COc1cc(C(F)(F)F)cc(SC)c1C(=O)N[C@@]1(c2ccccc2)CCCN(C)C1", "values": [{"measurement": "clearance", "setting": "[1]", "result": 54, "unit": "mL/min/kg"}, {"measurement": "pKa", "setting": "[2]", "result": 7.72}, {"measurement": "EC50", "setting": "[3]", "result": 15, "unit": "µM"}, {"measurement": "Kp", "setting": "[4]", "result": 0.08}, {"measurement": "Activity", "setting": "[5]", "result": "Non-toxic"}, {"measurement": "Kp at 1.5 h", "setting": "[6]", "result": 4.3}, {"measurement": "Vd", "setting": "[7]", "result": 8, "unit": "L/kg"}, {"measurement": "fold change (FC)", "setting": "[8]", "result": 1.7}, {"measurement": "logD", "setting": "[9]", "result": 3.12}, {"measurement": "IC50", "setting": "[10]", "result": 16, "unit": "µM"}, {"measurement": "Activity", "setting": "[11]", "result": 60, "unit": "ng/mL"}, {"measurement": "fraction unbound", "setting": "[12]", "result": 0.017}]}
